Compound activity deposited in PubChem by several laboratories.
This is a sample that favours compounds with a hit; in the whole collection about 9.5% have one here.
HEK293 NFkB inh: inhibitors of PMA/ionomycin-induced NF-kB reporter, primary screen, antigen receptor NF-kB inhibitor project, cell-based, HEK-293 luciferase reporter, luminescence; HEK-293 NF-kB luciferase reporter; inhibition, % at 3 µM; hit rate 0.21% among 62,000; AID 465, 2006;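 active = inhibition above the mean of all tested compounds plus 3 SD, cut at about 40% in these data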;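 note: 0% = stimulated DMSO wells and 100% = 10 µM reference inhibitor 5653914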
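Signal: luciferase luminescence; Material: HEK-293 cells with stable firefly luciferase reporter driven by four HIV NF-kB elements; Probe or stimulus: PMA with ionomycin; Replication: tested once; Times: 1 h compound pretreatment, then 16 h stimulation at 37 °C, 5% CO2; Benchmarks: DMSO and 10 µM reference inhibitor; Evaluation: per-plate % inhibition versus controls.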
M1 antag: antagonists of rat M1 muscarinic receptor; hit rate 3.4% among 64,000; Muscarinic acetylcholine receptor M1 (Rattus norvegicus), P08482; AID 628, 2007; CHO-M1 cells, Fluo-4 calcium, ACh EC80 antagonist mode; active compounds read low; B-score at 10 µM;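 active = calcium fluorescence response, raw or row-and-column corrected B-score, differing from the plate sample mean either way at a set confidence level, mostly lower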
Target sequence (P08482 whole entry, looked up): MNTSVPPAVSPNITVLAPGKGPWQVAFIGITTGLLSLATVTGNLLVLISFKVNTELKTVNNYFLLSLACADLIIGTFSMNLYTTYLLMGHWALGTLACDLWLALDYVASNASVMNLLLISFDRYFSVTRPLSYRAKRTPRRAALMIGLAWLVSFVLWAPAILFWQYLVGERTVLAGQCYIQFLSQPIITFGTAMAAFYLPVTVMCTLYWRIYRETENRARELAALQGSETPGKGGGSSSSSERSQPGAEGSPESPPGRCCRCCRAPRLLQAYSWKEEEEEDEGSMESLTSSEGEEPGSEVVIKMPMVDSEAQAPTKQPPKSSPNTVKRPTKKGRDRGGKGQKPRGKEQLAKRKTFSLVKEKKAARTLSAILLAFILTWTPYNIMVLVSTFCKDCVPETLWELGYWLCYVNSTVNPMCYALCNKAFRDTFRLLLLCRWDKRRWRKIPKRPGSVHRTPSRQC
mHtt clearance: clearance of mutant huntingtin inclusions, primary screen, imaging, HeLa Exon1htt(103Q)mCFP, confocal imaging | aggregate imaging; zero = plate's median compound well | inhibition, % at 1.5 µM | hit rate 0.42% among 47,000 | AID 853, 2007;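 active = inhibition of aggregate fluorescence above about 70%, also judged a hit by eye on the cell image, limit read from the data, passing the limit was not always enough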;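 note: cells exposed to compound for three days before fixation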
Jurkat viability: cytotoxicity toward Jurkat T cells, primary screen, cytotoxicity control, cell-based, Jurkat E6.1, 60K MLSMR library; Jurkat E6.1 viability, ATP luminescence, 48 h; inhibition, % at 4 µM; hit rate 1.2% among 56,000;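 active = inhibition above the mean inhibition of all tested compounds plus 3 SD, cut at about 28% in these data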
M1 ag: M1 muscarinic receptor agonists, primary screen, CHO-M1 cells, Fluo-4 calcium, agonist mode. Fluo-4 calcium fluorescence; active compounds read high. B-score at 10 µM. Muscarinic acetylcholine receptor M1. AID 626, 2007. hit rate 3% among 64,000;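 active = fluorescence rise, raw or as B-score row- and column-corrected plate score, outside the 99.7% band of its plate's samples, either direction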
D1 allo mod: D1 CRE-luciferase signal change, two-sided – cell-based, HEK293 D1, dopamine EC30, D1 allosteric modulator project, primary screen; D(1A) dopamine receptor (Homo sapiens), P21728; dopamine EC30 potentiation; actives deviate in either direction; B-score at 10 µM; hit rate 5.9% among 58,000;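 active = luminescence count or its row- and column-corrected plate score outside the 99.7% band of the plate's sample wells, on either side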
Numbers without * were called inactive; . = no result given.

SMILES	HEK293 NFkB inh	M1 antag	mHtt clearance	Jurkat viability	M1 ag	D1 allo mod
O=C(O)CSc1nnc(-c2ccc(S(=O)(=O)N3CCCC3)cc2)n1Cc1ccco1	3	0.83	29	-5	-0.046	-4.1*
O=C(O)[C@@H]1CCCC[C@@H]1C(=O)N1CCc2ccccc2C1CN1C(=O)c2ccccc2C1=O (some centres undefined)	59*	-0.017	.	2	0.29	.
C/C(=N\NC(=S)NC(C)C)c1ccc(-n2ccnc2)cc1	.	.	-6	.	.	.
O=C(c1cccnc1)N1CCN(c2c(Cl)cccc2[N+](=O)[O-])CC1	.	.	-8	.	.	.
CCOc1ccc(NC(=O)c2cccc(-n3cnnn3)c2)cc1	4	0.042	.	.	-0.68	0.093
CCN(CC)CCn1c(NCc2ccc(OC)cc2)nc2ccccc21	3	-0.74	86*	1	-0.9	-1
Cn1c(N2CCOCC2)nc2c1c(=O)n(Cc1ccc(Cl)cc1)c(=O)n2C	.	0.3	-8	.	-1.2	4.4*
Cc1onc(COc2ccccc2O)c1Br	4	-0.22	.	0	0.0074	-0.044
CN(C)c1ccc(P(=O)(OCc2ccccc2)C(O)c2ccncc2)cc1 (centres undefined)	9	1.7	74*	-6	0.57	-0.4
C=CCOC(=O)C1=C(C)NC(=O)NC1c1ccc(OC(=O)c2ccco2)c(OC)c1 (centres undefined)	2	-0.29	-43	-2	0.48	-5.4*
Cc1cc(C)n2nc(SCC#N)nc2n1	-6	0.8	-37	-7	0.01	-0.025
CCOC(=O)COn1c(=O)c(-c2ccc(OC)c(OC)c2)[n+]([O-])c2ccccc21	.	-1.2	74*	.	-0.061	.
Cc1cc(C)cc(N(CC(=O)NCc2cccnc2)S(C)(=O)=O)c1	14	-0.05	.	3	0.32	0.74
c1ccc(CCNc2ncnc3nc[nH]c23)cc1	5	-1.1	-8	-1	-1.1	-0.26
CCCc1ccc(OCc2ccc(C(=O)N3CCN(c4ccccn4)CC3)o2)c(OC)c1	-13	-0.69	10	2	5.5*	-0.075
CCOc1cccc(C=Nc2cc(C)cc(C)c2O)c1O	7	0.46	-38	-5	-0.05	-3.8*
COc1cc2c(C(=O)NCc3ccc(C)o3)cn(CC(C)C)c(=O)c2cc1OC	5	0.23	.	0	0.041	-0.00059
CCOc1nnc(C)c2c(C)n(-c3ccc(Cl)cc3)nc12	.	.	74*	.	.	.
O=c1oc2c(CN3CCCCCC3)c(O)ccc2cc1-c1nc2ccccc2[nH]1	15	-17*	.	4	248*	0.12
O=C(Cn1c(=O)c2c(ncn2C2CCCC2)n(Cc2ccccc2)c1=O)N1CCc2ccccc21	-1	0.084	-3	1	-0.45	-4.8*
CC1CCCN(Cc2nc3c(c(=O)n(C)c(=O)n3C)n2CCCc2ccccc2)C1 (centres undefined)	5	-0.0065	-15	4	2.4*	-1
O=C(c1cc(-c2ccco2)on1)N1CCN(c2ccccc2)CC1	17	-0.22	.	-3	-0.31	0.17
Cc1cc(C(=O)Nc2cc(C)n(Cc3ccc(Cl)cc3)n2)no1	8	0.083	.	-4	0.042	1.8
CC(C)(C)c1ccccc1OCC(=O)Nc1ncn[nH]1	3	1.4	.	11	-1.3	0.23
CCCn1c(NC(=O)c2cccc(S(=O)(=O)N3CCCC3)c2)nc2ccccc21	32	-0.22	.	44*	1.3	.
SMILES	HEK293 NFkB inh	M1 antag	mHtt clearance	Jurkat viability	M1 ag	D1 allo mod
Cc1nc2ccccn2c1/C(O)=C1\C(=O)C(=O)N(CCCn2ccnc2)C1c1ccncc1 (centres undefined)	9	0.23	-1	2	0.02	1.1
CCOC(=O)CNc1c(-c2ccc(O)cc2)nc2ccc(Cl)cn12	25	-1.4	-22	-7	7.8*	-4.4*
CCOc1cc(C(=O)Nc2cnccn2)cc(OCC)c1OCC	0	-0.47	43	51*	0.92	0.84
Cc1ccccc1NS(=O)(=O)c1ccc2[nH]cc(C(=O)N(C)Cc3ccco3)c(=O)c2c1	-1	0.033	43	2	-1	0.46
O=C(Nc1ccc(S(=O)(=O)N2CCc3ccccc32)cc1)c1ccco1	13	-0.4	1	11	-0.13	-4.9*
O=C(c1ccco1)N1CCN(C(=O)c2cc(-c3ccccn3)nc3ccc(Cl)cc23)CC1	17	-0.85	-131	-6	5.3*	-2.1
